Experimental data from the RNAGym collection of RNA variant scans (doi:10.1126/science.aae0568).
This sample holds only a part of the variants without activity.

B1: tRNA (parent)
chain: GUUCCGUUGGCGUAAUGGUAACGCGUCUCCCUCCUAAGGAGAAGACUGCGGGUUCGAGUCCCGUACGGAACG

Variants of: B1
Assay: yeast fitness relative to wild type (ratio to wild type); higher = fitter; tRNA-Arg(CCU), competitive growth, 37 C, YPD
In short: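 For this measurement, the tRNA-Arg(CCU) gene was varied by chemical synthesis at a 3% per-site mutation rate across 69 sites, and each variant was placed at the native genomic locus in Saccharomyces cerevisiae. The pooled strains went through a 24-hour competition in YPD at 37°C in six parallel replicates, with amplicons from start and end populations read by 100-nucleotide paired-end sequencing. Darwinian fitness relative to wild type followed from the change in each genotype's frequency. Genotypes needed ≥ 100 starting reads, and estimates < 0.5 were set to 0.5.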

Variant | yeast fitness
G9C C31G A40C G50C C55U C60G A69G | 0.549
G9C G39C C61U | 0.544
G9C G39C A69U | ≤ 0.5
G9C G23A A40C A45C | ≤ 0.5
G9C C22U G48C G51C | 0.595
G9C C30G U53C | ≤ 0.5
G9C C30A | 0.664
G9C C30G | 0.578
G9C C30U | 0.628
G9C A42U U54C | ≤ 0.5
G9C C34G C61U | 0.553
G9C G10A G12C C22U A45U | ≤ 0.5
G9C G17A U19C G23A C49U C55U | ≤ 0.5
G9C A45U C55G C61U | ≤ 0.5
G9C C27G C30G A40U C49U | ≤ 0.5
G9C C29G C34G C60G | 0.534
G9C G17C G18C C62U A69G | 0.629
G9C G23C A57C | ≤ 0.5
G9C C61A G67A | ≤ 0.5
G9C G10C C61U | ≤ 0.5
G9C C27G | 0.581

Variant | yeast fitness
G9C C27A | 0.732
G9C G18C C49G | ≤ 0.5
G9C G18C C49G A65U | 0.553
G9C C31U A65U | ≤ 0.5
G9C C27A C30A | ≤ 0.5
G9C C34U C55A A57C | ≤ 0.5
G9C C24G C33G U35A G48C C66A | ≤ 0.5
G9C G12A C62G G67A | 0.618
G9C C60G G67A | 0.572
G9C C46U A57C | 0.662
G9C C34U A45C G48C | ≤ 0.5
G9C G23C C30G G44A G58C G63A A70G | ≤ 0.5
G9C G39C G67U | ≤ 0.5
G9C G10C C33U | ≤ 0.5
G9C A45C | 0.587
G9C A45U | 0.771
G9C C11G A57C A70C | ≤ 0.5
G9C C27U C33G A37G | ≤ 0.5
G9C C27U A42U G63C | ≤ 0.5
G9C G10A G12C A45U C60A | ≤ 0.5
G9C C27U G41A | 0.728

Variant | yeast fitness
G9C A57U C62G | ≤ 0.5
G9C G12A | 0.629
G9C C31G | 0.66
G9C C31U | 0.676
G9C C22U C33G A43U A45U C46G U54A A65U | 0.67
G9C A45U C55G | 0.533
G9C G17A U19C G23A G67U | ≤ 0.5
G9C C34G A70G | ≤ 0.5
G9C A69C | 0.821
G9C A69U | 0.841
G9C C31A C62G C66U | ≤ 0.5
G9C C27G C60U A69U | ≤ 0.5
G9C G38A A57C | ≤ 0.5
G9C C31A C49G | 0.574
G9C C31G A40C A45C G48C | 0.668
G9C G12A C61G | ≤ 0.5
G9C A43C | 0.58
G9C C33G G39A C66G | 0.59
G9C C22A C34A C55G A65G | 0.526
G9C C27U U47C C55U C62G A65G A69U | ≤ 0.5
G9C C34G C61U C66U | 0.58

Variant | yeast fitness
G9C G41A C60G A65G | ≤ 0.5
G9C C46U | 0.896
G9C C27A C55U | ≤ 0.5
G9C C24G A65C | ≤ 0.5
G9C C11G C24U C31U U59A | ≤ 0.5
G9C G23A A40C C55G | 0.549
G9C C11U C22G A65U | ≤ 0.5
G9C C24U A37C C61G | ≤ 0.5
G9C C34G G52A G56A | ≤ 0.5
G9C C22G A57C | ≤ 0.5
G9C A65C A70U | 0.539
G9C C11U C30G A43C | ≤ 0.5
G9C C30A G38A A42G | 0.515
G9C G39A G68C A69C | ≤ 0.5
G9C A57U C60A | 0.727
G9C C61U | 0.844
G9C C61G | 0.61
G9C C22U U47C | 0.694
G9C C29G C34G C60G C62U | ≤ 0.5
G9C C24U C30G G51A C60U | ≤ 0.5
